In the library only some 5.7% were active in any assay of this set; here they are far more common.
SKKanGAS inh = SKKanGAS growth inhibition. 1.3% of 300,000 active. S. pyogenes SKKanGAS, kanamycin growth, BacTiter-Glo, 6 h. AID 1662. inhibition, % at 7.5 µM;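 active means mean replicate score, as percent of positive control median, at least 50; inconclusive means mean below 50 but one replicate at or above 50; inactive means mean and every replicate below 50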;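 further: strain carries kanamycin resistance gene driven by streptokinase promoter and grows in 40 µg/ml kanamycin; loss of luminescence reflects streptokinase promoter inhibition or plain growth inhibition; 0% = median of DMSO wells and 100% = positive control at its reference dose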
Calb FLC = affects C. albicans growth with fluconazole | AID 1979 | growth inhibition, % (concentration not given with the values) | 0.57% of 300,000 active | C. albicans CaCi-2 (fluconazole-resistant clinical isolate) + fluconazole, Alamar Blue growth, 48 h;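 active means growth inhibition above about 58% in most replicates, limit read from the data, passing the limit was not always enough; inconclusive means exactly half the replicates above a set limit; inactive means most replicates below a set limit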;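 further: all wells also contain fluconazole at 8 µg/ml as a sub-toxic cotreatment; 0% = median of DMSO wells and 100% = median of geldanamycin control wells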
CSC inhib = blocks cancer stem cells; inhibition, % at 7.5 µM; AID 2717; 1.1% of 300,000 active; cancer stem cell-like cells viability, luminescence; in the data active means inhibition above about 75%; inconclusive means no clear call, values can overlap the other calls; tested in HMLE shEcad cells
Mdm2 MdmX PPI = disrupts the human Mdm2-MdmX interaction; SaOS-2 split-luciferase Mdm2/MdmX complementation, luminescence; inhibition, % at 8 µM; 3% of 330,000 active; AID 485346;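 active means inhibition of at least 50% at 8 µM in the primary screen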
Beta apoptosis = beta cell apoptosis inhibition. protection from apoptosis, % (test concentration not listed). INS-1E cytokine-induced death, ATP luminescence, 48 h; percent of positive-control rescue, neutral wells zero. 0.8% of 300,000 active. AID 435005;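 active means Every replicate reaches about 75%, or at least half do and their mean reaches it too, limit read from the data; inconclusive means At least half of replicates reach the limit but their mean does not; inactive means Under half of replicates reach the limit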;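 further: 0% = cytokine-treated negative control wells and 100% = positive control rescue; higher means more ATP so stronger rescue from cytokine killing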
T cruzi inh = T. cruzi replication inhibition; T. cruzi beta-gal in NIH3T3, luminescence, 90 h; inhibition, % (no concentration beside the values); 1.4% of 300,000 active; AID 1885;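 active means mean inhibition across valid replicates above about 55%, limit read from the data; inconclusive means mean below that limit but half or more replicates reach it; inactive means mean below it, under half of replicates reach it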;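 further: signal also drops with host cell toxicity which is not excluded here; 0% = plate median of DMSO wells and 100% = zero luminescence signal; higher percent means less beta-gal luminescence so fewer parasites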
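Incubation – ≥90 h infection period, 3 h prior cell attachment · System – NIH/3T3 fibroblasts plus reporter T. cruzi · Doses – compound pinned at 50 nL/well, DMSO · Read-out basis – percent inhibition of parasite-derived β-gal signal · Signal – luminescent β-galactosidase signal after 60 min lysis · Also added – 5000 T. cruzi trypomastigotes/well · Medium – Low-serum DMEM with 2% FBS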
The depositor's hits bear a star; ? = inconclusive; / = no result given.

SMILES	SKKanGAS inh	Calb FLC	CSC inhib	Mdm2 MdmX PPI	Beta apoptosis	T cruzi inh
CN1C(c2ccccc2)=NO[C@]1(C)c1ccccc1	1	0	-2	2	-1	-1
C=C(C)c1cccc(C(C)(C)NC(=O)Nc2ccc(C(N)=O)cc2)c1	-9	83*	-5	18	-10	-8
CCCc1ncc(C(O)c2ccccc2OC)n1C (configuration not stated)	8	-3	-6	8	-11	-13
CN(C)CCNc1c2c(c(C#N)c3nc4ccccc4n13)CCCC2	1	?	-25	25	-3	62*
COc1ccc(CCNc2ncnc3sccc23)cc1OC	1	2	2	26	111*	-58
O=C(NC(=S)Nc1ccccc1N1CCCC1)c1ccccc1Br	81*	2	3	16	1	21
Oc1ccc(N=Nc2ccc3ccccc3c2)cc1	24	-11	111*	-231	2	-21
O=C(Nc1ccc(N2CCCC2)c(S(=O)(=O)Nc2cccc(C(F)(F)F)c2)c1)c1cccs1	52*	1	15	15	1	12
COc1ccc(CN(C(=O)COc2ccccc2)c2ccccc2C(=O)O)cc1	2	?	-35	-3	-3	3
O=C(N/N=C/c1c[nH]c2ccccc12)c1[nH]c2ccc(Br)cc2c1-c1ccccc1	73*	17	/	/	/	?
Cc1ccc(-c2cc(-c3ccccc3Cl)[nH]n2)c(O)c1	110*	0	112*	-68	19	12
CC1=C(C(=O)OCc2ccccc2)C(c2cccc([N+](=O)[O-])c2)NC(=O)N1 (configuration not stated)	0	1	-10	27	-5	-1
CCCC(c1nnnn1CC1CCCO1)N1CCN(c2cc(Cl)ccc2C)CC1 (configuration not stated)	-7	16	99*	20	3	37
COc1ccc(CCNC(=O)C2=CCN(S(=O)(=O)c3ccc(F)cc3)CC2)cc1OC	-2	26	6	8	0	8
COc1ccc(CCN2CC(C(=O)N(C)CCc3cn[nH]c3)CCC2=O)cc1 (configuration not stated)	-3	-3	/	0	/	-4
CCOc1ccc(C(=O)c2cc([N+](=O)[O-])ccc2Cl)cc1	4	6	18	15	-9	5
COc1cc(NC(=O)Nc2cccc(Cl)c2)c(OC)cc1NC(=O)CN1CCCCC1	41	/	115*	39	8	32
CCN(Cc1ccccc1)S(=O)(=O)CCNC(=O)c1ccccc1	-6	6	-7	-14	-3	-10
Cc1cccc(C(=O)Nc2ccc(NC(=O)c3ccccc3)cc2)c1	1	-3	-10	11	3	1
c1coc(CNc2c3c(nc4ccccc24)CCC3)c1	11	5	-4	25	/	69*
COc1ccc(Cl)cc1NC(=O)CN1CCC(NC(=O)C2CC2)CC1	16	5	8	-4	8	-11
N#C/C(=N\Nc1ccccc1[N+](=O)[O-])C(=N)N1CCCCC1	/	6	-6	-139	-2	15
COc1cc(OC)cc(C(=O)NNC(=O)c2cc3ccccc3cc2O)c1	11	81*	32	43	4	-1
CCCCc1c(CCC)c(=N)c2ccccc2n1C	-8	-2	/	36	26	60*
CC(C)NC(=O)c1cnc(N2CCN(c3ccccn3)CC2)c2ccccc12	-8	0	4	-5	1	18
SMILES	SKKanGAS inh	Calb FLC	CSC inhib	Mdm2 MdmX PPI	Beta apoptosis	T cruzi inh
COC(=O)c1ccc(COc2ccccc2/C=C(\C#N)C(=O)Nc2c(C)cc(C)cc2C)cc1	15	?	117*	49	22	47
CCCCN(C(=O)c1c(-c2ccccc2)noc1C)c1c(N)n(CCC)c(=O)[nH]c1=O	/	/	-10	18	-1	/
Cc1c(Cc2ccccc2)sc(/N=C/c2c(O)ccc3ccccc23)c1C(N)=O	35	48	98*	34	-3	-12
Oc1c(CN2CCN(c3ccccc3)CC2)cc(Br)c2cccnc12	90*	102*	114*	/	98*	52
O=C(NCc1ccccc1)C1c2ccccc2Oc2ccccc21	3	118*	-15	0	-6	12
CCCCOc1ccc(CN2CCCCC2)cc1	-1	-16	13	1	-3	59*
CCOC(=O)c1c(S(=O)(=O)NCC(=O)Nc2ccc(F)cc2)c(C)n(C)c1C	-3	10	10	8	-3	-8
CC(=O)Nc1ccc(NC(=O)c2ccc(C3SCC(=O)N3CCc3ccccc3)cc2)cc1 (configuration not stated)	4	32	-1	20	-1	11
COC(=O)c1c(-c2ccc(OC)cc2)oc2ccc(-c3cc(OC)c(OC)c(OC)c3)cc12	20	-10	100*	18	2	7
CCN1CCN(C(=S)Nc2ccc3nc(N4CCN(CC)CC4)cc(C)c3c2)CC1	-1	-27	-3	30	-7	48
CCCCn1c(NC(=O)c2ccccc2)nc2ccccc21	41	40	15	44	52	56*
O=C(NC(=S)Nc1ccc(Br)c(Cl)c1)C1CC1	19	36	-17	17	-6	5
Cc1nn2c(Nc3ccc(F)cc3)c3c(nc2c1-c1ccccc1)CCC3	4	-11	3	16	6	-5
O=C(NC(NC(=S)Nc1cccc(C(=O)O)c1)C(Cl)(Cl)Cl)OCc1ccccc1 (configuration not stated)	7	2	-9	13	-8	-17
Cc1ccc(N2C(=O)N3[C@H](c4ccc(Cl)cc4)[C@@H]4C(=O)N(C5CCCCC5)C(=O)[C@@H]4[C@]3(Cc3ccccc3)C2=O)cc1	1	4	-5	22	0	27
Oc1ccc(N=Nc2c(O)ccc3ccccc23)cc1	38	25	78*	16	21	4
Cc1cccc(OCCCC(=O)NNC(=O)c2ccncc2)c1	/	/	/	27	/	/
CN(CC(=O)Nc1c(Cl)cccc1Cl)C(=O)c1cccn1C	-2	-7	-3	23	-10	3
CN(C)c1ccc(/C=C2\CCC/C(=C\c3ccccc3)C2=O)cc1	2	-2	86*	/	1	11
COC(=O)C1(C(C[N+](=O)[O-])c2ccc(C)cc2)C(=O)NCC1c1ccco1 (configuration not stated)	64*	0	-20	14	-6	-3
O=C(COc1ccc(-c2nnco2)cc1)N1CCOCC1	/	/	-6	-7	6	/
COc1ccc(NC(=O)N2CCCc3ccccc32)cc1	-11	-6	/	12	3	3
CCc1ccc(NC(=O)CSc2ccc(-c3cccnc3)nn2)cc1	-2	0	-9	13	-3	1

Screening results from PubChem BioAssay.
